This is an account of results in PubChem BioAssay AID2307 (NMMLSC, 2010).

The structures appear in SMILES notation.

In the assay the target is Regulator of G-protein signaling 8 (Homo sapiens) (UniProt P57771). Briefly: small molecules altering RGS8 binding of Galphao – biochemical, multiplex bead flow cytometry, SAR compounds, SAR follow-up (AID 2307). Particulars: bead-based flow cytometry, AF488-Galphao binding to RGS8; for Ki: measured here: Ki calculated from EC50. Put shortly: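 Material: streptavidin bead-bound biotinylated RGS8 / Replication: duplicate wells per compound concentration / Doses: nine compound concentrations / Reagent: AlexaFluor488-labelled Galphao, GDP-AlF4-activated, 7 nM final / Measure: normalised binding, fitted EC50 and derived Ki / Incubation: Bead–Galphao binding for 30–90 min at room temperature / Measured by: flow cytometry, 530 nm bead fluorescence / Controls: DMSO high, blank beads low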

Usually Ki stands for the dissociation constant of the complex between target and ligand, obtained from inhibition or displacement. The term EC50 denotes the concentration that produces a half-maximal response.

Sequence of Regulator of G-protein signaling 8 (Homo sapiens) (P57771 whole entry, looked up): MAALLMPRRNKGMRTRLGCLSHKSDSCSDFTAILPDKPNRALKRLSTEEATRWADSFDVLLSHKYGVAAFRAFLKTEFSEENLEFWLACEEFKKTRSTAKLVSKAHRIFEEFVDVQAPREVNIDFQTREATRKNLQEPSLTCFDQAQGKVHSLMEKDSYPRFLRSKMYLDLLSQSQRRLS

In the case of `Cc1cccc(N2CCN(C(=O)COc3nsc4nc(C)cc(C)c34)CC2C)c1` (stereo not given), the Ki is 2640 nM.
In the case of `NS(=O)(=O)c1ccc(N/N=C/c2ccc(O)c(O)c2O)c([N+](=O)[O-])c1`, the EC50 was 29 nM and the Ki was 20 nM.
As to `CC(=O)OCCCNc1cc(Sc2nc3ccccc3s2)c2nonc2c1[N+](=O)[O-]`, the inhibition constant (Ki) is 70 nM.
Still for that read-out and setting: the value for `Nc1c(C(=O)NCC2CCCO2)sc2nc3c(c(-c4ccco4)c12)CC/C3=C/c1ccco1` (stereo not given) was 400 nM; that for `CN=c1scc(C)n1/N=C/c1ccc(O)c(O)c1O` was 260 nM; that for `O=C(Cc1csc(N2CCOCC2)n1)N/N=C/c1ccc(O)c(O)c1O` was 320 nM.
Same read-out and setting: the value for `O=C(COc1ccccc1C(=O)N/N=C/c1ccc(O)c(O)c1)N/N=C/c1ccc(O)c(O)c1` was 100 nM; that for `O=C1C(Cl)=C(N2CCCCC2)C(=O)C(Cl)=C1c1cnc(N2CCCCC2)s1` was 60 nM; that for `CC(NC(=O)c1sc2cc([N+](=O)[O-])ccc2c1Cl)C(C)(C)C` (stereo not given) was 170 nM.
On the same count and under the same terms, the value for `CCN(CC)S(=O)(=O)c1cccc(C(=O)N/N=C/c2ccc(O)c(O)c2O)c1` was 340 nM; that for `CCOC(=O)c1sc(NC(=O)CSc2nnc(Cc3ccccc3)o2)c(C#N)c1C` was 150 nM.
`COc1ccc(C2=CC(=O)C=CC2=O)cc1`: the inhibition constant (Ki) was 150 nM.
Still for that read-out and setting: next, `O=C(NCCCN1CCOCC1)c1sc2cc([N+](=O)[O-])ccc2c1Cl`: 470 nM.
On to `Cc1[nH]n(-c2ccccc2)c(=S)c1C=NCCCN=Cc1c(C)[nH]n(-c2ccccc2)c1=S`, for which the Ki is 430 nM.
In the case of `Cc1cccc(N2CCN(C(=O)Cn3sc4nc(C)cc(C)c4c3=O)CC2C)c1` (stereo not given), the inhibition constant Ki was 460 nM.
The same measure, in the same setting: next, `CCC(=O)NC(c1ccc(C)cc1)c1cc([N+](=O)[O-])c2cccnc2c1O` (stereo not given): 3590 nM; `CCN(CC)S(=O)(=O)c1cccc(-c2n[nH]c(=S)n2/N=C/c2ccc(C(=O)OC)cc2)c1`: 2590 nM; `Cc1[nH]n(-c2ccccc2)c(=S)c1C=Nc1cccc([N+](=O)[O-])c1`: 180 nM.
On the same count and under the same terms, next, `CN1CCN(C2=C(Cl)C(=O)C(c3cnc(N4CCCCC4)s3)=C(Cl)C2=O)CC1`: 20 nM; `Cc1cc(Cl)ccc1N=c1ssnc1Cl`: 110 nM; `CCN=c1scc(C)n1/N=C/c1ccc(O)c(O)c1O`: 470 nM.
The same measure, in the same setting: the value for `O=c1c2ccccc2sn1-c1ccc(S(=O)(=O)N2CCCC2)cc1` was 20 nM; that for `COC(=O)CCC(=O)Nc1sc(C)c(C)c1C(N)=O` was 700 nM; that for `CC1(C)OC(=O)C(=Cc2ccc(-c3ccc(S(N)(=O)=O)cc3)o2)C(=O)O1` was 580 nM.
